Source: ChEMBL document CHEMBL3525900, “Pharmacokinetics, distribution, and metabolism of [14C]sunitinib in rats, monkeys, and humans” (Drug Metab Dispos, 2012)

Tests used:
[1] = system: Lung; assay: Drug concentration in male albino rat lung assessed as radioactivity per gram of tissue at 20 mg/kg administered as single dose via gastric gavage measured after 24 hrs by autoradiographic analysis; type: ADME, organism-based; design: dose 20 mg/kg, dosed compound name [14C]Sunitinib; settings: in vivo, po
[2] = Drug concentration in male Lister Hooded pigmented rat eye assessed as radioactivity per gram of tissue at 20 mg/kg administered as single dose via gastric gavage measured after 24 hrs by autoradiographic analysis; type: ADME, organism-based; design: dose 20 mg/kg, dosed compound name [14C]Sunitinib; settings: in vivo, po
[3] = system: Blood; assay: Drug concentration in male albino rat blood assessed as radioactivity per gram of tissue at 20 mg/kg administered as single dose via gastric gavage measured after 24 hrs by autoradiographic analysis; type: ADME, organism-based; design: dose 20 mg/kg, dosed compound name [14C]Sunitinib; settings: in vivo, po
[4] = Drug concentration in female albino rat bone marrow assessed as radioactivity per gram of tissue at 20 mg/kg administered as single dose via gastric gavage measured after 6 hrs by autoradiographic analysis; type: ADME, organism-based; design: dose 20 mg/kg, dosed compound name [14C]Sunitinib; settings: in vivo, po
Method in brief: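 Sprague Dawley (albino) rats, ca 7-8 weeks old, received a single gastric-gavage dose of [14C]sunitinib L-malate at 20 mg/kg (15 mg freebase/kg, 100 µCi/kg). One animal per sex killed by CO2 at 3, 6, 24, 72 and 168 h, then frozen in CO2/hexane. 30 µm sagittal sections were cut and freeze-dried. Radioactivity per gram quantified by whole-body autoradiography using regression against standards. LOQ 0.04–0.06 µg freebase equiv/g.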

[5] = Drug concentration in male Lister Hooded pigmented rat bone marrow assessed as radioactivity per gram of tissue at 20 mg/kg administered as single dose via gastric gavage measured after 168 hrs by autoradiographic analysis; type: ADME, organism-based; design: dose 20 mg/kg, dosed compound name [14C]Sunitinib; settings: in vivo, po
[6] = Drug concentration in female Lister Hooded pigmented rat lymph node assessed as radioactivity per gram of tissue at 20 mg/kg administered as single dose via gastric gavage measured after 24 hrs by autoradiographic analysis; type: ADME, organism-based; design: dose 20 mg/kg, dosed compound name [14C]Sunitinib; settings: in vivo, po
Method in brief: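 Sprague Dawley (albino) and Lister Hooded (pigmented) rats, ca 7-8 weeks old, 179-310 g, acclimated 7 days. Single gavage dose of [14C]sunitinib L-malate (15 mg freebase/kg, 100 µCi/kg). One male and one female killed by CO2 per time point: albino at 3, 6, 24, 72, 168 h; pigmented at 24, 72, 168, 336 h. Carcasses frozen in solid CO2/hexane, 30 µm sagittal sections freeze-dried. Tissue radioactivity read by quantitative whole-body autoradiography against regression of standards, mean background subtracted.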

[7] = Drug concentration in female albino rat uveal tract assessed as radioactivity per gram of tissue at 20 mg/kg administered as single dose via gastric gavage measured after 6 hrs by autoradiographic analysis; type: ADME, organism-based; design: dose 20 mg/kg, dosed compound name [14C]Sunitinib; settings: in vivo, po
[8] = system: Spleen; assay: Drug concentration in male Lister Hooded pigmented rat spleen assessed as radioactivity per gram of tissue at 20 mg/kg administered as single dose via gastric gavage measured after 24 hrs by autoradiographic analysis; type: ADME, organism-based; design: dose 20 mg/kg, dosed compound name [14C]Sunitinib; settings: in vivo, po
[9] = Drug concentration in male albino rat testis assessed as radioactivity per gram of tissue at 20 mg/kg administered as single dose via gastric gavage measured after 3 hrs by autoradiographic analysis; type: ADME, organism-based; design: dose 20 mg/kg, dosed compound name [14C]Sunitinib; settings: in vivo, po
[10] = system: Spleen; assay: Drug concentration in female albino rat spleen assessed as radioactivity per gram of tissue at 20 mg/kg administered as single dose via gastric gavage measured after 6 hrs by autoradiographic analysis; type: ADME, organism-based; design: dose 20 mg/kg, dosed compound name [14C]Sunitinib; settings: in vivo, po
[11] = system: Stomach; assay: Drug concentration in male Lister Hooded pigmented rat stomach assessed as radioactivity per gram of tissue at 20 mg/kg administered as single dose via gastric gavage measured after 168 hrs by autoradiographic analysis; type: ADME, organism-based; design: dose 20 mg/kg, dosed compound name [14C]Sunitinib; settings: in vivo, po
[12] = system: Spleen; assay: Drug concentration in female albino rat spleen assessed as radioactivity per gram of tissue at 20 mg/kg administered as single dose via gastric gavage measured after 3 hrs by autoradiographic analysis; type: ADME, organism-based; design: dose 20 mg/kg, dosed compound name [14C]Sunitinib; settings: in vivo, po
[13] = Drug concentration in female albino rat skeletal muscle assessed as radioactivity per gram of tissue at 20 mg/kg administered as single dose via gastric gavage measured after 24 hrs by autoradiographic analysis; type: ADME, organism-based; design: dose 20 mg/kg, dosed compound name [14C]Sunitinib; settings: in vivo, po
[14] = system: Adrenal; assay: Drug concentration in male albino rat adrenal assessed as radioactivity per gram of tissue at 20 mg/kg administered as single dose via gastric gavage measured after 3 hrs by autoradiographic analysis; type: ADME, organism-based; design: dose 20 mg/kg, dosed compound name [14C]Sunitinib; settings: in vivo, po
[15] = system: Brain; assay: Drug concentration in male Lister Hooded pigmented rat brain assessed as radioactivity per gram of tissue at 20 mg/kg administered as single dose via gastric gavage measured after 24 hrs by autoradiographic analysis; type: ADME, organism-based; design: dose 20 mg/kg, dosed compound name [14C]Sunitinib; settings: in vivo, po
[16] = system: Large intestine; assay: Drug concentration in male albino rat large intestine assessed as radioactivity per gram of tissue at 20 mg/kg administered as single dose via gastric gavage measured after 3 hrs by autoradiographic analysis; type: ADME, organism-based; design: dose 20 mg/kg, dosed compound name [14C]Sunitinib; settings: in vivo, po
[17] = Drug concentration in male Lister Hooded pigmented rat skeletal muscle assessed as radioactivity per gram of tissue at 20 mg/kg administered as single dose via gastric gavage measured after 24 hrs by autoradiographic analysis; type: ADME, organism-based; design: dose 20 mg/kg, dosed compound name [14C]Sunitinib; settings: in vivo, po
[18] = system: Adrenal; assay: Drug concentration in male albino rat adrenal assessed as radioactivity per gram of tissue at 20 mg/kg administered as single dose via gastric gavage measured after 72 hrs by autoradiographic analysis; type: ADME, organism-based; design: dose 20 mg/kg, dosed compound name [14C]Sunitinib; settings: in vivo, po
[19] = system: Zone of skin; assay: Drug concentration in male albino rat abdomen skin assessed as radioactivity per gram of tissue at 20 mg/kg administered as single dose via gastric gavage measured after 6 hrs by autoradiographic analysis; type: ADME, organism-based; design: dose 20 mg/kg, dosed compound name [14C]Sunitinib; settings: in vivo, po
[20] = Drug concentration in male albino rat lachrymal gland assessed as radioactivity per gram of tissue at 20 mg/kg administered as single dose via gastric gavage measured after 24 hrs by autoradiographic analysis; type: ADME, organism-based; design: dose 20 mg/kg, dosed compound name [14C]Sunitinib; settings: in vivo, po
[21] = system: Kidney; assay: Drug concentration in female albino rat kidney assessed as radioactivity per gram of tissue at 20 mg/kg administered as single dose via gastric gavage measured after 72 hrs by autoradiographic analysis; type: ADME, organism-based; design: dose 20 mg/kg, dosed compound name [14C]Sunitinib; settings: in vivo, po
Method in brief: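 Sprague Dawley albino rats, ca 7-8 weeks old, dosed once by gastric gavage with [14C]sunitinib L-malate (15 mg freebase/kg, 100 µCi/kg). One male and one female killed by CO2 at 3, 6, 24, 72 and 168 h. Carcasses frozen in solid CO2/hexane, embedded and cut into 30 µm sagittal sections, then freeze-dried. Radioactivity quantified by whole-body autoradiography against standards by regression, background subtracted.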

[22] = Drug concentration in male albino rat uveal tract assessed as radioactivity per gram of tissue at 20 mg/kg administered as single dose via gastric gavage measured after 24 hrs by autoradiographic analysis; type: ADME, organism-based; design: dose 20 mg/kg, dosed compound name [14C]Sunitinib; settings: in vivo, po
[23] = Drug recovery in feces of female cynomolgus monkey at 6 mg/kg, po administered as single dose during 0 to 336 hrs by liquid scintillation counting; type: ADME, organism-based, Macaca fascicularis; design: dose 6 mg/kg, dosed compound name [14C]Sunitinib, route oral; settings: in vivo
[24] = system: Homo sapiens; assay: Apparent oral clearance as total radioactivity in human plasma at 50 mg, po administered as single dose measured up to 24 hrs by LC/MS/MS analysis; type: ADME, organism-based; design: dosed compound name [14C]Sunitinib; settings: in vivo
[25] = system: Thymus; assay: Drug concentration in male albino rat thymus assessed as radioactivity per gram of tissue at 20 mg/kg administered as single dose via gastric gavage measured after 3 hrs by autoradiographic analysis; type: ADME, organism-based; design: dose 20 mg/kg, dosed compound name [14C]Sunitinib; settings: in vivo, po
[26] = Drug concentration in male albino rat thyroid gland assessed as radioactivity per gram of tissue at 20 mg/kg administered as single dose via gastric gavage measured after 72 hrs by autoradiographic analysis; type: ADME, organism-based; design: dose 20 mg/kg, dosed compound name [14C]Sunitinib; settings: in vivo, po
[27] = system: Rattus norvegicus; assay: Tmax as total radioactivity in female Sprague-Dawley rat plasma at 15 mg/kg, po administered as single dose by LC/MS/MS analysis; type: ADME, organism-based; design: dose 15 mg/kg, dosed compound name [14C]Sunitinib, route oral; settings: in vivo
[28] = system: Stomach; assay: Drug concentration in female albino rat stomach assessed as radioactivity per gram of tissue at 20 mg/kg administered as single dose via gastric gavage measured after 3 hrs by autoradiographic analysis; type: ADME, organism-based; design: dose 20 mg/kg, dosed compound name [14C]Sunitinib; settings: in vivo, po
[29] = system: Stomach; assay: Drug concentration in female albino rat stomach assessed as radioactivity per gram of tissue at 20 mg/kg administered as single dose via gastric gavage measured after 24 hrs by autoradiographic analysis; type: ADME, organism-based; design: dose 20 mg/kg, dosed compound name [14C]Sunitinib; settings: in vivo, po

- Radiolabel recovery [1]: 0.87 ugequiv
- Radiolabel recovery [2]: 7.8 ugequiv
- Radiolabel recovery [3]: 0.07 ugequiv
- Radiolabel recovery [4]: 7.51 ugequiv
- Radiolabel recovery [5]: 0.06 ugequiv
- Radiolabel recovery [6]: 1.14 ugequiv
- Radiolabel recovery [7]: 4.94 ugequiv
- Radiolabel recovery [8]: 1.63 ugequiv
- Radiolabel recovery [9]: 0.79 ugequiv
- Radiolabel recovery [10]: 27.96 ugequiv
- Radiolabel recovery [11]: 0.06 ugequiv
- Radiolabel recovery [12]: 30.72 ugequiv
- Radiolabel recovery [13]: 0.33 ugequiv
- Radiolabel recovery [14]: 25.22 ugequiv
- Radiolabel recovery [15]: 0.06 ugequiv
- Radiolabel recovery [16]: 6.05 ugequiv
- Radiolabel recovery [17]: 0.3 ugequiv
- Radiolabel recovery [18]: 1.52 ugequiv
- Radiolabel recovery [19]: 3.45 ugequiv
- Radiolabel recovery [20]: 4.7 ugequiv
- Radiolabel recovery [21]: 0.39 ugequiv
- Radiolabel recovery [22]: 0.13 ugequiv
- Radiolabel recovery [23]: 84.1%
- CL/F [24]: 23.5 L/h
- Radiolabel recovery [25]: 6.89 ugequiv
- Radiolabel recovery [26]: 0.24 ugequiv
- Tmax [27]: 6 h
- Radiolabel recovery [28]: 15.45 ugequiv
- Radiolabel recovery [29]: 1.21 ugequiv
Structure (SMILES): CCN(CC)CCNC(=O)c1c(C)[nH]c(/[14CH]=C2\C(=O)Nc3ccc(F)cc32)c1C.O=C(O)C[C@H](O)C(=O)O
